# ChEMBL document CHEMBL4610039, “Design, synthesis and apoptosis-related antiproliferative activities of chelidonine derivatives” (Bioorg Med Chem Lett, 2020)
# Activity calls are given as the source filed them. The rule behind the calls is not given here.
# Experiments:
# [1] = Drug metabolism assessed as nitric oxide release after 210 mins; format: physicochemical; details: 3.5 h
# Summary of the method: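 NO released from the NO-donating derivatives was measured over time up to 210 min by Griess assay.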
# K562 [2] = test: Induction of apoptosis in human K562 cells assessed as increase in Bad protein expression after 24 hrs by chemiluminescence based protein array analysis; format: functional, cell-based
# Summary of the method: (§1)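 K562 cells were treated for 24 h, then proteins were extracted and run on a human apoptosis protein array. Chemiluminescent signals were detected with a digital imaging system.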
# K562 [3] = test: Induction of apoptosis in human K562 cells assessed as reduction in claspin level after 24 hrs by chemiluminescence based protein array analysis; format: functional, cell-based; summary of the method: as §1
# K562 [4] = test: Induction of cell cycle arrest in human K562 cells assessed as accumulation at S phase after 72 hrs by propidium iodide staining based flow cytometry; format: functional
# Summary of the method: (§2)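 For cell cycle, K562 cells were treated 72 h at 0, 0.55, 1.10 or 2.20 μM, with a solvent control. Cells were stained with PI and G1, S and G2/M fractions determined by flow cytometry.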
# K562 [5] = test: Induction of apoptosis in human K562 cells assessed as late apoptotic cells at 2.20 uM after 48 hrs by annexin V-FITC/propidium iodide staining based flow cytometry (reference value: 0.73%); format: functional
# K562 [6] = test: Induction of apoptosis in human K562 cells assessed as necrotic cells at 2.20 uM after 48 hrs by annexin V-FITC/propidium iodide staining based flow cytometry (reference value: 0.78%); format: functional
# K562 [7] = test: Induction of mitochondrial membrane potential loss in human K562 cells assessed as cell population with intact mitochondrial membrane potential at 1.10 uM after 48 hrs by JC1 staining-based flow cytometry analysis (reference value: 92.94%); format: functional
# MCF7 = test: Antiproliferative activity against human MCF7 cells assessed as reduction in cell growth after 72 hrs by MTT assay; format: functional, cell-based; details: MCF7, 72 h
# Summary of the method: (§3)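 Human HepG2, MCF-7, HCT-116 and K562 tumour cells plus normal L-02 hepatocytes and PBMCs were exposed to compounds for 72 h and growth was read by MTT. 5-Fu served as positive control. IC50 is the concentration inhibiting 50% of cell growth, given as mean ± standard deviation of three independent experiments.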
# K562 [8] = test: Induction of cell cycle arrest in human K562 cells assessed as accumulation at S phase at 2.20 uM after 72 hrs by propidium iodide staining based flow cytometry (reference value: 35.68%); format: functional; summary of the method: as §2
# K562 [9] = test: Induction of cell cycle arrest in human K562 cells assessed as accumulation at G1 phase at 1.10 uM after 72 hrs by propidium iodide staining based flow cytometry (reference value: 56.13%); format: functional; summary of the method: as §2
# L02 = test: Antiproliferative activity against human L02 cells assessed as reduction in cell growth after 72 hrs by MTT assay; format: functional, cell-based; details: L02, 72 h; summary of the method: as §3
# K562 [10] = test: Induction of morphological changes in human K562 cells assessed as chromatin aggregation at 0.55 to 2.20 uM after 48 hrs by Hoechst 33258 staining based fluorescence microscopic analysis; format: functional, cell-based
# Summary of the method: (§4)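 After 48 h exposure at 0, 0.55, 1.10 or 2.20 μM, K562 cells were stained with Hoechst 33258. Nuclear morphology, including chromatin aggregation and nuclear rupture, was examined by fluorescence microscopy.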
# K562 [11] = test: Induction of morphological changes in human K562 cells assessed as nuclear rupture at 0.55 to 2.20 uM after 48 hrs by Hoechst 33258 staining based fluorescence microscopic analysis; format: functional, cell-based; summary of the method: as §4
# K562 [12] = test: Induction of apoptosis in human K562 cells assessed as viable cells at 2.20 uM after 48 hrs by annexin V-FITC/propidium iodide staining based flow cytometry (reference value: 96.26%); format: functional; details: K562, 48 h, read-out: Activity
# K562 [13] = test: Induction of cell cycle arrest in human K562 cells assessed as accumulation at G1 phase at 0.55 uM after 72 hrs by propidium iodide staining based flow cytometry (reference value: 56.13%); format: functional; summary of the method: as §2
# K562 [14] = test: Induction of apoptosis in human K562 cells assessed as reduction in clusterin protein expression after 24 hrs by chemiluminescence based protein array analysis; format: functional, cell-based; summary of the method: as §1
# K562 [15] = test: Antiproliferative activity against human K562 cells assessed as reduction in cell growth after 72 hrs by MTT assay; format: functional, cell-based; details: K562, 72 h; summary of the method: as §3
# K562 [16] = test: Induction of apoptosis in human K562 cells assessed as necrotic cells at 0.55 uM after 48 hrs by annexin V-FITC/propidium iodide staining based flow cytometry (reference value: 0.78%); format: functional
# K562 [17] = test: Induction of apoptosis in human K562 cells assessed as early apoptotic cells at 0.55 uM after 48 hrs by annexin V-FITC/propidium iodide staining based flow cytometry (reference value: 2.23%); format: functional
# K562 [18] = test: Induction of mitochondrial membrane potential loss in human K562 cells assessed as cell population with intact mitochondrial membrane potential at 2.20 uM after 48 hrs by JC1 staining-based flow cytometry analysis (reference value: 92.94%); format: functional
# K562 [19] = test: Induction of cell cycle arrest in human K562 cells assessed as accumulation at G2/M phase at 0.55 uM after 72 hrs by propidium iodide staining based flow cytometry (reference value: 8.19%); format: functional; summary of the method: as §2
# K562 [20] = test: Induction of mitochondrial membrane potential loss in human K562 cells after 48 hrs by JC1 staining-based flow cytometry analysis; format: functional, cell-based
# K562 [21] = test: Induction of apoptosis in human K562 cells assessed as viable cells at 1.10 uM after 48 hrs by annexin V-FITC/propidium iodide staining based flow cytometry (reference value: 96.26%); format: functional; details: K562, 48 h, read-out: Activity
# K562 [22] = test: Induction of apoptosis in human K562 cells assessed as reduction in bcl-xl protein expression after 24 hrs by chemiluminescence based protein array analysis; format: functional, cell-based; summary of the method: as §1
# K562 [23] = test: Induction of apoptosis in human K562 cells assessed as necrotic cells at 1.10 uM after 48 hrs by annexin V-FITC/propidium iodide staining based flow cytometry (reference value: 0.78%); format: functional
# K562 [24] = test: Induction of mitochondrial membrane potential loss in human K562 cells assessed as cell population with mitochondrial membrane potential collapse at 0.55 uM after 48 hrs by JC1 staining-based flow cytometry analysis (reference value: 7.04%); format: functional
# K562 [25] = test: Induction of apoptosis in human K562 cells assessed as viable cells at 0.55 uM after 48 hrs by annexin V-FITC/propidium iodide staining based flow cytometry (reference value: 96.26%); format: functional; details: K562, 48 h, read-out: Activity
# K562 [26] = test: Induction of apoptosis in human K562 cells assessed as reduction in catalase protein expression after 24 hrs by chemiluminescence based protein array analysis; format: functional, cell-based; summary of the method: as §1
# K562 [27] = test: Induction of cell cycle arrest in human K562 cells assessed as accumulation at G2/M phase at 1.10 uM after 72 hrs by propidium iodide staining based flow cytometry (reference value: 8.19%); format: functional; summary of the method: as §2
# K562 [28] = test: Induction of mitochondrial membrane potential loss in human K562 cells assessed as cell population with mitochondrial membrane potential collapse at 2.20 uM after 48 hrs by JC1 staining-based flow cytometry analysis (reference value: 7.04%); format: functional
# K562 [29] = test: Induction of apoptosis in human K562 cells assessed as early apoptotic cells at 1.10 uM after 48 hrs by annexin V-FITC/propidium iodide staining based flow cytometry (reference value: 2.23%); format: functional
# K562 [30] = test: Induction of cell cycle arrest in human K562 cells assessed as accumulation at S phase at 0.55 uM after 72 hrs by propidium iodide staining based flow cytometry (reference value: 35.68%); format: functional; summary of the method: as §2
smiles,measurement,setting,value
CN1Cc2c(ccc3c2OCO3)[C@H]2[C@@H](OC(=O)CCCC(=O)OCC#CCOc3no[n+]([O-])c3S(=O)(=O)c3ccccc3)Cc3cc4c(cc3[C@H]21)OCO4,Drug metabolism,[1],30 µM
same,Activity,K562 [2],Active
same,Activity,K562 [3],Active
same,Activity,K562 [4],Dose-dependent effect
same,Activity,K562 [5],28.97%
same,Activity,K562 [6],1.16%
same,Activity,K562 [7],71.34%
same,IC50,MCF7,6.9 µM
same,Activity,K562 [8],59.72%
same,Activity,K562 [9],41.27%
same,IC50,L02,6.04 µM
same,Activity,K562 [10],Active
same,Activity,K562 [11],Active
same,viability at 2.2 µM,K562 [12],45%
same,Activity,K562 [13],47.82%
same,Activity,K562 [14],Active
same,IC50,K562 [15],1.12 µM
same,Activity,K562 [16],1.69%
same,Activity,K562 [17],6.49%
same,Activity,K562 [18],48.85%
same,Activity,K562 [19],10.28%
same,Activity,K562 [20],Dose-dependent effect
same,viability at 1.1 µM,K562 [21],80.5%
same,Activity,K562 [22],Active
same,Activity,K562 [23],0.66%
same,Activity,K562 [24],19.29%
same,viability at 0.55 µM,K562 [25],88.3%
same,Activity,K562 [26],Active
same,Activity,K562 [27],6.69%
same,Activity,K562 [28],51.15%
same,Activity,K562 [29],16.46%
same,Activity,K562 [30],41.89%
